SMILES strings stand for the structures.

One series deals with Dipeptidyl peptidase 9 (Homo sapiens, UniProt Q86TI2). In words: Inhibition of human recombinant DPP9 using Gly-Pro-AMC as substrate preincubated for 15 mins followed by substrate addition and measured for 20 mins by fluorescence based microplate reader assay.
In a further series the target is Dipeptidyl peptidase 8 (Homo sapiens, UniProt Q6V1X1). In words: Inhibition of human recombinant DPP8 using Gly-Pro-AMC as substrate preincubated for 15 mins followed by substrate addition and measured for 20 mins by fluorescence based microplate reader assay.
Chain of Dipeptidyl peptidase 8 (Q6V1X1 whole entry): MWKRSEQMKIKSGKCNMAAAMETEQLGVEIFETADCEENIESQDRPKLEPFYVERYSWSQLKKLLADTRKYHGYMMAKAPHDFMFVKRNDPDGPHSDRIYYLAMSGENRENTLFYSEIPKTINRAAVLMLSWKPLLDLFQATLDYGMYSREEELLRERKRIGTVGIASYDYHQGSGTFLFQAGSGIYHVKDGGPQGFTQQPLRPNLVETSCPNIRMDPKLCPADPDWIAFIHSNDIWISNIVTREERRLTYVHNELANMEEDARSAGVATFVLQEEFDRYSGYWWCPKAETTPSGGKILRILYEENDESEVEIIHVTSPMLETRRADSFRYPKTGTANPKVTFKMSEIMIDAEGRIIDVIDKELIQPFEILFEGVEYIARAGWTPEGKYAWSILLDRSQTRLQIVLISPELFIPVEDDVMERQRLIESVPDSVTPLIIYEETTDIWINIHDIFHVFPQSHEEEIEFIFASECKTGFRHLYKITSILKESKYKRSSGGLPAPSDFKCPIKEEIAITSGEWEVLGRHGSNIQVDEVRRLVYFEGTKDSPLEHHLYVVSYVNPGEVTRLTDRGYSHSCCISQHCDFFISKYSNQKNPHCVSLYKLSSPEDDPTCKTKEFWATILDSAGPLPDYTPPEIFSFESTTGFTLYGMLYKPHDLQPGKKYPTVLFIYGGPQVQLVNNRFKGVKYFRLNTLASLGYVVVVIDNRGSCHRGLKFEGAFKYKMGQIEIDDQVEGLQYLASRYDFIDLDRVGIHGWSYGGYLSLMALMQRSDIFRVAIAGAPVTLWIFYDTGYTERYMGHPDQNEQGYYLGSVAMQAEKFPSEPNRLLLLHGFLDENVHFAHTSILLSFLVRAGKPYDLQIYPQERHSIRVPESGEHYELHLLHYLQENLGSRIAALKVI
Series [1] can be described thus: Cytotoxicity against human L02 cells assessed as cell viability up to 100 uM measured after 48 hrs by MTT assay relative to control. It counts as cell-based. Conditions: read-out: Activity. Put shortly:
(§1)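 Log-phase hepatic LO2 cells seeded at 1 × 10^4 cells/well and exposed to compound or vehicle for 48 h. MTT (5 mg/mL in PBS) added for 4 h at 37 °C, 5% CO2; formazan dissolved in DMSO, absorbance read at 490 nm. Viability given as % of vehicle control; mean ± SD, n = 5.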
A general note: Tetrazolium dyes change colour on reduction, which living cells bring about.

Series [2] is described as follows: Metabolic stability in Sprague-Dawley rat plasma assessed as parent compound remaining at 1 uM incubated for 120 mins by LC-MS/MS analysis. It counts as ADME, cell-free. Conditions: read-out: Stability. In outline: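 SD rat plasma incubated with compound for 120 min. Supernatant analysed by LC-MS/MS; remaining % = (C120/C0) × 100. Values come from two independent experiments.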

A short description of series [3]: Metabolic stability in ICR mouse liver microsomes assessed as parent compound remaining at 0.1 uM incubated for 60 mins in presence of NADPH by LC-MS/MS analysis. Conditions: read-out: Stability. It counts as ADME, Microsome. In outline:
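ICR mouse liver microsomes (1 mg/mL) in 100 mM Tris pH 7.4 with 10 mM MgCl2, preincubated 5 min at 37 °C. Incubated 0–60 min at 37 °C with compound at 0.1 µM final. Quench with ice-cold methanol with 0.5% formic acid, centrifuge, LC-MS/MS. No-microsome controls run; all in duplicate.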
In general terms: Microsomes from liver hold many membrane-bound enzymes, among them those of drug oxidation.

The nature of series [4]: AUC (0 to infinity) in Sprague-Dawley rat at 3 mg/kg, iv measured after 48 hrs by LC-MS/MS analysis. The series is classed as ADME, organism-based. More on the design: route intravenous, time 48 hrs, dose 3 mg/kg. The following applies: in vivo.
Series [5] can be described thus: Cmax in Sprague-Dawley rat at 3 mg/kg, iv measured after 48 hrs by LC-MS/MS analysis. The series is classed as ADME, organism-based. On the set-up: route intravenous, dose 3 mg/kg, time 48 hrs. Conditions: in vivo.
Series [6] in a line: Half life in Sprague-Dawley rat at 3 mg/kg, iv measured after 48 hrs by LC-MS/MS analysis. The series is classed as ADME, organism-based. Conditions: in vivo.
Series [7] in a line: Clearance in Sprague-Dawley rat at 3 mg/kg, iv measured after 48 hrs by LC-MS/MS analysis. The series is classed as ADME, organism-based. Conditions: in vivo.
For the next series, the target named is Dipeptidyl peptidase 4 (Homo sapiens, UniProt P27487). In words: Inhibition of human recombinant DPP4 using Gly-Pro-AMC as substrate preincubated for 15 mins followed by substrate addition and measured for 20 mins by fluorescence based microplate reader assay.
Chain of Dipeptidyl peptidase 4 (P27487 whole entry): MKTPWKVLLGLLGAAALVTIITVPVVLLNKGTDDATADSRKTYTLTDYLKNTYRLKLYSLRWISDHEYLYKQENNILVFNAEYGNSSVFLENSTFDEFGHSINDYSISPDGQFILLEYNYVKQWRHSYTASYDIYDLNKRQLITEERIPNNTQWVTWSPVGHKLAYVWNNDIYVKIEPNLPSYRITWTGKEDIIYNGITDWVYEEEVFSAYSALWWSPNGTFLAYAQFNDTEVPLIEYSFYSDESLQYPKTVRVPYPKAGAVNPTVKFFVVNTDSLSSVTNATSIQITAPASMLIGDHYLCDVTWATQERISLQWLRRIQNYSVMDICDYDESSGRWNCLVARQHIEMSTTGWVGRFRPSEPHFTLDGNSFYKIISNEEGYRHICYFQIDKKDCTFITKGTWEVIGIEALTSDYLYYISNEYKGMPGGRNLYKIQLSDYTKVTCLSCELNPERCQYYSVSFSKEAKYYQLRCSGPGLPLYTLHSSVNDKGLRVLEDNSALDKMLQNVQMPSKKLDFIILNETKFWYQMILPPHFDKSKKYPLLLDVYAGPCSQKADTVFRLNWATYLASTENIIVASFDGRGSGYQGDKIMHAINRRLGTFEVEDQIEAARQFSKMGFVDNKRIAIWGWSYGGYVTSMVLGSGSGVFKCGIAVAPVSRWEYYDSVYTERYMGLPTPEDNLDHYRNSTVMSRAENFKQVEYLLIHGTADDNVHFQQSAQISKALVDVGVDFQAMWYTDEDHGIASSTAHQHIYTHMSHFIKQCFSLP
A short description of series [8]: Cytotoxicity against human L02 cells assessed as cell viability at 20 uM measured after 48 hrs by MTT assay relative to control. It counts as cell-based. The following applies: read-out: Activity. Put shortly:
as §1

For series [9], the system named is Mus musculus. Kind of series: Hypoglycemic activity in overnight fasted C57BL/6 db/db mouse reduction in blood glucose AUC (0 to 120 mins) at 10 mg/kg, po pretreated with compound for 30 mins followed by oral glucose challenge and measured up to 120 mins by glucometer relative to control. The series is classed as functional. More on the design: scale not given: the % may be the effect or the level left. The following applies: time min <=150. Put shortly: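 Male C57BL/6 db/db mice (6–8 weeks, 22 ± 2 g), overnight fasted, n = 6 per group. Oral dosing in water (vehicle: water), then oral glucose 2 g/kg 30 min later. Tail-bleed glucose by glucometer predose and at 0, 15, 30, 60 and 120 min after the load.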

The test system of series [10] is Mus musculus. In words: Antidiabetic activity in C57BL/6 db/db mouse assessed as reduction in blood glucose AUC (0 to 120 mins) at 10 mg/kg, po administered once daily for 4 weeks followed by 12 hrs fasting and subsequent glucose challenge and measured up to 120 mins by glucometer relative to control. It counts as functional. On the set-up: scale not given: the % may be the effect or the level left. Put shortly: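 Male db/db mice (10 weeks old), grouped by nonfasting and 12 h fasting glucose and body weight, n = 8 per group, lean littermates as lean control. Oral dosing in water once daily for 4 weeks. Then 12 h fast, oral glucose 1.5 g/kg, glucometer readings at 0, 15, 30, 60 and 120 min.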

In series [11] the target is Dipeptidyl peptidase 4 (Rattus norvegicus) (UniProt P14740). In words: In vivo inhibition of DPP4 in Sprague-Dawley rat plasma at 10 mg/kg, po via gavage using Gly-Pro-AMC as substrate measured after 24 hrs relative to control. It counts as functional, organism-based. In outline: (§2)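 Male SD rats (n = 3/group), fasted overnight, gavaged with 10 mg/kg in distilled water or vehicle. Heparinized orbital blood taken at 0–48 h; plasma stored −20 °C. Plasma mixed with 125 µM Gly-Pro-AMC in 100 mM HEPES pH 7.5, 0.1 mg/mL BSA; AMC release followed 10 min at 37 °C (ex 360/em 460 nm). Rate expressed as % of vehicle-sample rate.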
Chain of Dipeptidyl peptidase 4 (Rattus norvegicus) (P14740 whole entry, looked up): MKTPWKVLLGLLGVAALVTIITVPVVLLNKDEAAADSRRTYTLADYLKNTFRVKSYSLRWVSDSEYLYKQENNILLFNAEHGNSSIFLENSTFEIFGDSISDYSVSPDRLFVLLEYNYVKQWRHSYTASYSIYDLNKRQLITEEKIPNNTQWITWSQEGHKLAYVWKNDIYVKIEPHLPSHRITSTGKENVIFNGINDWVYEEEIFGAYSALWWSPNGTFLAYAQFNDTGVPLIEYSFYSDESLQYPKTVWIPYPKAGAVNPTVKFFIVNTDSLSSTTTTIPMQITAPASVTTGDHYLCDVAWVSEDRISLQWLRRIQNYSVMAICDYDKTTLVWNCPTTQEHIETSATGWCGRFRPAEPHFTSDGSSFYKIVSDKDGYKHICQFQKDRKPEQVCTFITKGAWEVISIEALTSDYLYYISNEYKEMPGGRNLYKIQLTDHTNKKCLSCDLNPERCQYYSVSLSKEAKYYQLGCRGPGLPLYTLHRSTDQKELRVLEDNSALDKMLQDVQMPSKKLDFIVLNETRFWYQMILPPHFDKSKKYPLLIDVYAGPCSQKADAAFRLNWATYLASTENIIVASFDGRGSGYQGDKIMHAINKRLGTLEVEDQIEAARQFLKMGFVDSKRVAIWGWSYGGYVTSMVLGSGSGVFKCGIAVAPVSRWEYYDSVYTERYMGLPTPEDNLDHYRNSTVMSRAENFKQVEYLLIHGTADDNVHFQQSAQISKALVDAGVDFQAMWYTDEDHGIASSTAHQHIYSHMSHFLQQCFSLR

Series [12] has as its system Mus musculus. In words: Hypoglycemic activity in ICR mouse assessed as reduction in glucose secretion at 10 mg/kg, po via gavage administered as single dose pretreated with compound followed by glucose challenge measured after 120 mins relative to control. The series is classed as functional. On the set-up: scale not given: the % may be the effect or the level left. The following applies: 2 h. Put shortly: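 Male ICR mice (6–7 weeks), overnight fasted, n = 8/group. Single gavage dose in water (vehicle: water). Tail-tip blood glucose by glucometer. Oral glucose 3 g/kg given 60 min after treatment (t = 0), and readings taken up to 120 min.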

Series [13] in a line: Tmax in Sprague-Dawley rat at 10 mg/kg, po measured after 48 hrs by LC-MS/MS analysis. The series is classed as ADME, organism-based. Conditions: in vivo.
The target of series [14] is Dipeptidyl peptidase 4 (Rattus norvegicus) (UniProt P14740). In words: In vivo inhibition of DPP4 in Sprague-Dawley rat plasma at 10 mg/kg, po via gavage using Gly-Pro-AMC as substrate measured after 30 mins relative to control. It counts as functional, organism-based. Put shortly: as §2
Series [15] has the same target. Kind of series: In vivo inhibition of DPP4 in Sprague-Dawley rat plasma at 10 mg/kg, po via gavage using Gly-Pro-AMC as substrate measured after 12 hrs relative to control. It counts as functional, organism-based. Put shortly: as §2
Series [16] is described as follows: AUC (0 to infinity) in Sprague-Dawley rat at 10 mg/kg, po measured after 48 hrs by LC-MS/MS analysis. It counts as ADME, organism-based. On the set-up: route oral, dose 10 mg/kg, time 48 hrs. Conditions: in vivo.
Series [17] is described as follows: Clearance in Sprague-Dawley rat at 10 mg/kg, po measured after 48 hrs by LC-MS/MS analysis. The series is classed as ADME, organism-based. Conditions: in vivo.
Series [18] in a line: Cmax in Sprague-Dawley rat at 10 mg/kg, po measured after 48 hrs by LC-MS/MS analysis. The following applies: in vivo. More on the design: route oral, dose 10 mg/kg, time 48 hrs. It counts as ADME, organism-based.
Series [19] is described as follows: Half life in Sprague-Dawley rat at 10 mg/kg, po measured after 48 hrs by LC-MS/MS analysis. Conditions: in vivo. It counts as ADME, organism-based.

Chain of Dipeptidyl peptidase 9 (Q86TI2 whole entry): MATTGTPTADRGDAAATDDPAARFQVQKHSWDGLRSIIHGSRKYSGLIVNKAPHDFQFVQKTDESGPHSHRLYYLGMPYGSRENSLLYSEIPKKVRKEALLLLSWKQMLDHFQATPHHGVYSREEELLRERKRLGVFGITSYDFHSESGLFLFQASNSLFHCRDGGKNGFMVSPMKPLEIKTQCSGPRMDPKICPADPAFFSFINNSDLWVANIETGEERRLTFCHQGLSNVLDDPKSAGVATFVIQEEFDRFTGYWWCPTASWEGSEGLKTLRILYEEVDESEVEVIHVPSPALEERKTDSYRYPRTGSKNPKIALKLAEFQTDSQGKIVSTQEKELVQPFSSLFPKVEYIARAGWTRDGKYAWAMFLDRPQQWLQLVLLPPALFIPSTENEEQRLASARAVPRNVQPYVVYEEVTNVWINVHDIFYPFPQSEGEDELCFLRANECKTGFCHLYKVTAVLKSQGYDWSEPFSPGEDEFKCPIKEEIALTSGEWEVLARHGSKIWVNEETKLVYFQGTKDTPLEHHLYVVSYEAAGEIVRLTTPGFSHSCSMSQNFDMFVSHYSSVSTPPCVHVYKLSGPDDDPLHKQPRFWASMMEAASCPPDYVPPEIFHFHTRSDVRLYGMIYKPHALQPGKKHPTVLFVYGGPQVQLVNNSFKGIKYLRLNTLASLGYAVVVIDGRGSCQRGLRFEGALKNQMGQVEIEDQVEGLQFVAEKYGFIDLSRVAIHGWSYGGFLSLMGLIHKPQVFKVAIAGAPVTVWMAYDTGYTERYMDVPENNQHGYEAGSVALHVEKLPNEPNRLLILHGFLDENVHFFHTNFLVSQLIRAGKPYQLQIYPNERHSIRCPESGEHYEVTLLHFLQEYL

Regarding `CC#CCn1c(N2CCC[C@@H](N)C2)cc(=O)n(Cc2cc(Br)cc(C(=O)O)c2)c1=O`, the IC50 at Dipeptidyl peptidase 9 and on Dipeptidyl peptidase 8 was over 100 µM in each case.
Take `CC#CCn1c(N2CCC[C@@H](N)C2)cc(=O)n(Cc2cc(C(=O)O)ccc2Cl)c1=O`: in series [1], the viability at 48 h is over 95%. In addition, the remaining at 2 h, 1 µM in series [2] turned out to be 103%. Also, the remaining at 1 h, 0.1 µM in series [3] was 106%. In addition, the IC50 on Dipeptidyl peptidase 9 and at Dipeptidyl peptidase 8 was over 100 µM throughout. Moreover, in series [4], the AUC (as a rule, concentration integrated over time) worked out at 8272.25 ng·h/mL. Also, the Cmax (commonly the peak of the concentration-time curve) in series [5] stood at 25700 ng/mL. In series [6], the half-life (in general, the time needed for the level to fall by half in the phase considered) was 54.6 min. This compound registered a CL in series [7] of 64.8 mL/min/kg.
Consider `CC#CCn1c(N2CCC[C@@H](N)C2)cc(=O)n(Cc2cccc(C(=O)O)c2F)c1=O`, for which the IC50 (usually the concentration that gives 50% inhibition) on Dipeptidyl peptidase 4 is over 1 µM.
Still for that read-out and setting: as for `CC#CCn1c(N2CCC[C@@H](N)C2)cc(=O)n(Cc2cccc(C(=O)O)c2Br)c1=O`, the figure is over 1 µM.
Regarding `COc1cccc2c1C(=O)c1c(O)c3c(c(O)c1C2=O)C[C@@](O)(C(=O)CO)C[C@@H]3O[C@H]1C[C@H](N)[C@H](O)[C@H](C)O1` [DOXORUBICIN], the viability at 48 h, 20 µM in series [8] was 25%.
On to `CC#CCn1c(N2CCC[C@@H](N)C2)cc(=O)n(Cc2cc(Br)cc(C(=O)OC)c2)c1=O`, for which the IC50 at Dipeptidyl peptidase 9 and on Dipeptidyl peptidase 8 was over 100 µM each time.
Regarding `CC#CCn1c(N2CCC[C@@H](N)C2)cc(=O)n(Cc2cccc(C(=O)OC)c2Br)c1=O`, the IC50 on Dipeptidyl peptidase 9 and on Dipeptidyl peptidase 8 was over 100 µM throughout.
Take `Cn1c(=O)cc(N2CCC[C@@H](N)C2)n(Cc2ccccc2C#N)c1=O` [ALOGLIPTIN]: the Activity in the series with Mus musculus [9] worked out at 40.1%; with Mus musculus [10] it was 16.7%; in the series with Mus musculus [12] it was 12.4%. Also, in series [11], the inhibition (commonly the relative decrease from the control value, in per cent) worked out at 45%.
`CC#CCn1c(N2CCC[C@@H](N)C2)cc(=O)n(Cc2cc(C(=O)OC)ccc2Cl)c1=O`: the viability at 48 h in series [1] is over 95%. In addition, the Tmax (in general, the time from dosing to the highest level) in [13] turned out to be 22.8 min. Moreover, the inhibition in series [14] was 90%; in series [15], over 70%. In addition, in [2], the remaining at 2 h, 1 µM was determined as 64.1%. Moreover, the remaining at 1 h, 0.1 µM in series [3] worked out at 34.4%. Also, the total exposure AUC(0-inf) – broadly, total exposure, with the tail of the curve extrapolated – in series [16] was found to be 26800 ng·h/mL. The IC50 on Dipeptidyl peptidase 9 and on Dipeptidyl peptidase 8 was over 100 µM each time. In addition, the CL/F – broadly, the apparent clearance, not corrected for the fraction that reaches the circulation – in [17] was 9.17 mL/min/kg. The same compound yielded a Cmax in [18] of 3190 ng/mL. The compound also gave a half-life in series [19] of 146 min.
In the case of `CC#CCn1c(N2CCC[C@@H](N)C2)cc(=O)n(Cc2cccc(C(=O)OC)c2F)c1=O`, the IC50 on Dipeptidyl peptidase 9 and on Dipeptidyl peptidase 8 was over 100 µM each time.

(Values after ChEMBL document CHEMBL4840327, “Identification and structure-activity relationship exploration of uracil-based benzoic acid and ester derivatives as novel dipeptidyl Peptidase-4 inhibitors for the treatment of type 2 diabetes mellitus” (Eur J Med Chem, 2021).)
